Source: article PMC2647857 (Journal of the American Chemical Society, 2009)
Like-named read-outs stand apart in the source and are kept apart here.

Assays:
[1] = Spectroelectrochemical midpoint potential of the NO complex; type: physicochemical, Rhodnius prolixus; conditions: NO bound
Procedure, shortened: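 Spectroelectrochemistry of ~0.05 mM E. coli-expressed protein in 0.1 M sodium phosphate or acetate at pH 5.5, 6.5 and 7.5, 27 ± 1 °C. SNAP supplied NO at a level fully complexing both oxidation states. Ag/AgCl reference ([…] mV vs SHE). Absorbance versus applied potential fit to Nernst equation; pH dependence and mutant−standard differences derived.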

[2] = ligand-free, cited from earlier work
[3] = NO bound, cited from earlier work
[4] = read-out: Kd for NO dissociation, Fe(III), cited from earlier work
[5] = Spectroelectrochemical midpoint potential, ligand-free; type: physicochemical, Rhodnius prolixus; conditions: ligand-free
[6] = Imidazole binding constant to Fe; parameters: species or system Rhodnius prolixus; conditions: pH 5.5
[7] = NO binding constant to Fe; parameters: species or system Rhodnius prolixus; conditions: pH 7.5

Molecule | Em,NO ([1]; pH 6.5, 27 °C) | Em,NO ([1]; pH 7.5, 27 °C) | Em ([2]; pH 5.5, 27 °C ref 15) | Em ([2]; pH 7.5, 27 °C ref 15) | Em,NO ([3]; pH 5.5, 27 °C ref 15) | Kd ([4]; pH 5.5 ref 19) | Kd ([4]; pH 7.5 ref 19) | ΔEm = Em(mutant)−Em(standard) ([5]; pH 5.5) | Em ([5]; pH 5.5, 27 °C) | ΔEm = Em(mutant)−Em(standard) ([5]; pH 7.5) | Em ([5]; pH 7.5, 27 °C) | ΔpHΔ(Em,NO) = ΔEm,NO(pH7.5) − ΔEm,NO(pH5.5) [1] | ΔEm,NO = Em(mutant)−Em(standard) ([1]; pH 5.5) | Em,NO ([1]; pH 5.5, 27 °C) | ΔEm,NO = Em(mutant)−Em(standard) ([1]; pH 6.5) | ΔEm,NO = Em(mutant)−Em(standard) ([1]; pH 7.5) | increase of imidazole binding constant compared to wild-type [6] | NO formation constant Kf, Fe(III) form ([7]; listed as M0-containing NP1) | Kd ([7]; read-out: NO dissociation constant Kd, Fe(III) form) | Em,NO ([3]; pH 7.5, 27 °C ref 15)
NP4: recombinant wild-type nitrophorin 4 of Rhodnius prolixus, native A1 as first residue (protein, UniProt Q94734 22-205, looked up) Nitrophorin-4: ACTKNAIAQTGFNKDKYFNGDVWYVTDYLDLEPDDVPKRYCAALAAGTASGKLKEALYHYDPKTQDTFYDVSELQVESLGKYTANFKKVDKNGNVKVAVTAGNYYTFTVMYADDSSALIHTCLHKGNKDLGDLYAVLNRNKDAAAGDKVKSAVSAATLEFSKFISTKENNCAYDNDSLKSLLTK | 44±2 mV vs. SHE | 59±2 mV vs. SHE | −259±2 mV vs. SHE | −278±4 mV vs. SHE | 94±5 mV vs. SHE | 50 nM | 120 nM | – | – | – | – | – | – | – | – | – | – | – | – | –
NP4-E55Q: site-directed mutant of NP4, buried E55 replaced by Gln (protein, UniProt Q94734 22-205, looked up, variant E55Q) Nitrophorin-4: ACTKNAIAQTGFNKDKYFNGDVWYVTDYLDLEPDDVPKRYCAALAAGTASGKLKQALYHYDPKTQDTFYDVSELQVESLGKYTANFKKVDKNGNVKVAVTAGNYYTFTVMYADDSSALIHTCLHKGNKDLGDLYAVLNRNKDAAAGDKVKSAVSAATLEFSKFISTKENNCAYDNDSLKSLLTK | 67±2 mV vs. SHE | 126±2 mV vs. SHE | – | – | – | – | – | 68±3 mV | −191±3 mV vs. SHE | 82±4 mV | −196±2 mV vs. SHE | 73±6 mV | −6±5 mV | 88±1 mV vs. SHE | 23±3 mV | 67±2 mV | 1 log unit | – | – | –
NP4-D30A: site-directed mutant of NP4, D30 replaced by Ala (protein, UniProt Q94734 22-205, looked up, variant D30A) Nitrophorin-4: ACTKNAIAQTGFNKDKYFNGDVWYVTDYLALEPDDVPKRYCAALAAGTASGKLKEALYHYDPKTQDTFYDVSELQVESLGKYTANFKKVDKNGNVKVAVTAGNYYTFTVMYADDSSALIHTCLHKGNKDLGDLYAVLNRNKDAAAGDKVKSAVSAATLEFSKFISTKENNCAYDNDSLKSLLTK | 163±4 mV vs. SHE | – | – | – | – | – | – | 46±2 mV | −213±1 mV vs. SHE | 62±4 mV | −216±2 mV vs. SHE | 53±6 mV | 87±5 mV | 181±2 mV vs. SHE | 119±5 mV | 139±2 mV | – | – | – | –
NP1: recombinant wild-type nitrophorin 1 of Rhodnius prolixus, NO-carrying heme protein, with M0 present (protein, UniProt Q26239 24-207, looked up, N-terminal Met0 retained) Nitrophorin-1: KCTKNALAQTGFNKDKYFNGDVWYVTDYLDLEPDDVPKRYCAALAAGTASGKLKEALYHYDPKTQDTFYDVSELQEESPGKYTANFKKVEKNGNVKVDVTSGNYYTFTVMYADDSSALIHTCLHKGNKDLGDLYAVLNRNKDTNAGDKVKGAVTAASLKFSDFISTKDNKCEYDNVSLKSLLTK | 118±3 mV vs. SHE | – | −274±2 mV vs. SHE | −303±4 mV vs. SHE | 154±5 mV vs. SHE | – | – | – | – | – | – | – | – | – | – | – | – | 1e+06 M⁻¹ | 1000 nM | 127±4 mV vs. SHE
